Ten molecules from ChEMBL document CHEMBL2380300, “Identification of new peptide amides as selective cathepsin L inhibitors: the first step towards selective irreversible inhibitors?” (Bioorg Med Chem Lett, 2013) can be followed below.

The Ki is the dissociation constant of the complex between target and ligand, obtained from inhibition or displacement.

Structures are written as SMILES. Peptide text beside a SMILES is read from it. * marks the point of attachment. Cbz = O=C(OCc1ccccc1)*

Cathepsin S, sequence (P25774 whole entry): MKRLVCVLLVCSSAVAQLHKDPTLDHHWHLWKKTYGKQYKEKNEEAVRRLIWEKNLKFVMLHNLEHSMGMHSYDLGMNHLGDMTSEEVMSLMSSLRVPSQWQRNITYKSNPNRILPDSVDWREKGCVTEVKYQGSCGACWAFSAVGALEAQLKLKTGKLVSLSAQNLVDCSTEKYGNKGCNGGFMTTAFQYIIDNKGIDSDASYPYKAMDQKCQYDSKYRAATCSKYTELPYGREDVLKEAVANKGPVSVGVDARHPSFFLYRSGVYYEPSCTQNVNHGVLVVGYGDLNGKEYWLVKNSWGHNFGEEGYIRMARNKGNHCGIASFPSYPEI

The first test has as its target T1, Cathepsin K (Homo sapiens, UniProt P43235).
T1 sequence (P43235 whole entry): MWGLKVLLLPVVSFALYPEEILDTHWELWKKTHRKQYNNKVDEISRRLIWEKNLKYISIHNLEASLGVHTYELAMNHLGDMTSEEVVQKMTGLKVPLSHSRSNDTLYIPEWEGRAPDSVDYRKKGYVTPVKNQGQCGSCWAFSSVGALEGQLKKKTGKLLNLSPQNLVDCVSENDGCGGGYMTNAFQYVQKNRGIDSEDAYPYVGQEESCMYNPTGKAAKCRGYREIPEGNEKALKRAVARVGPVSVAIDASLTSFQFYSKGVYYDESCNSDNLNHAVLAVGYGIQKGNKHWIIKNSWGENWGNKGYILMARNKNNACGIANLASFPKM
As to the kind of experiment: Inhibition of recombinant cathepsin-K (unknown origin) using Z-Phe-Arg-AMC as substrate by fluorescence assay. The essentials: (§1)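 Recombinant enzyme kinetics. Inhibitor stocks were quantified by amino-acid analysis. Ki was obtained from a minimum of four inhibitor concentrations, each run in duplicate.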
For the molecule `NCCCC[C@H](NC(=O)[C@H](Cc1ccccc1)NC(=O)OCc1ccccc1)C(N)=O`, the Ki is 47 µM.
Same read-out and setting: next, `NCCCC[C@H](NC(=O)[C@H](Cc1ccc(-c2cccs2)cc1)NC(=O)OCc1ccccc1)C(N)=O`: 24 µM; `N=C(N)NCCC[C@H](NC(=O)OCc1ccccc1)C(=O)N[C@@H](Cc1ccccc1)C(=O)N[C@@H](CCCCN)C(N)=O` (Cbz-Arg-Phe-Lys-NH2): 147 µM; `NCCCC[C@H](NC(=O)[C@H](Cc1ccccc1)NC(=O)[C@H](CCCCN)NC(=O)OCc1ccccc1)C(N)=O` (Cbz-Lys-Phe-Lys-NH2): 284 µM.
On the same count and under the same terms, next, `CC(C)C[C@H](NC(=O)OCc1ccccc1)C(=O)N[C@@H](Cc1ccccc1)C(=O)N[C@@H](CCCCN)C(N)=O` (Cbz-Leu-Phe-Lys-NH2): 213 µM.

The next test deals with T2, Cathepsin B (Homo sapiens, UniProt P07858). The experiment in a line: Inhibition of recombinant cathepsin-B (unknown origin) using Z-Arg-Arg-AMC as substrate by fluorescence assay. The essentials: (§2)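 Kinetic assay with recombinant enzyme. Peptide amide stock concentrations were set by amino-acid analysis. Ki was derived from at least three inhibitor concentrations, each measured in duplicate.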
Regarding `NCCCC[C@H](NC(=O)[C@H](Cc1ccccc1)NC(=O)OCc1ccccc1)C(N)=O`, the Ki came to 3410 µM.
For the molecule `NCCCC[C@H](NC(=O)[C@H](Cc1ccc(-c2cccs2)cc1)NC(=O)OCc1ccccc1)C(N)=O`, the Ki is 39 µM.
Same read-out and setting: next, `N=C(N)NCCC[C@H](NC(=O)OCc1ccccc1)C(=O)N[C@@H](Cc1ccccc1)C(=O)N[C@@H](CCCCN)C(N)=O` (Cbz-Arg-Phe-Lys-NH2): 1300 µM.
As to `NCCCC[C@H](NC(=O)[C@H](Cc1ccccc1)NC(=O)[C@H](CCCCN)NC(=O)OCc1ccccc1)C(N)=O` (Cbz-Lys-Phe-Lys-NH2), the Ki stood at 1490 µM.
In the case of `CC(C)C[C@H](NC(=O)OCc1ccccc1)C(=O)N[C@@H](Cc1ccccc1)C(=O)N[C@@H](CCCCN)C(N)=O` (Cbz-Leu-Phe-Lys-NH2), the inhibitory constant (Ki) turned out to be 1180 µM.

The next test concerns the target T3, Procathepsin L (Homo sapiens, UniProt P07711). As to the kind of experiment: Inhibition of recombinant cathepsin-L (unknown origin) using Z-Phe-Arg-AMC as substrate by fluorescence assay. The essentials:
as §2
Target sequence in this assay (P07711 whole entry): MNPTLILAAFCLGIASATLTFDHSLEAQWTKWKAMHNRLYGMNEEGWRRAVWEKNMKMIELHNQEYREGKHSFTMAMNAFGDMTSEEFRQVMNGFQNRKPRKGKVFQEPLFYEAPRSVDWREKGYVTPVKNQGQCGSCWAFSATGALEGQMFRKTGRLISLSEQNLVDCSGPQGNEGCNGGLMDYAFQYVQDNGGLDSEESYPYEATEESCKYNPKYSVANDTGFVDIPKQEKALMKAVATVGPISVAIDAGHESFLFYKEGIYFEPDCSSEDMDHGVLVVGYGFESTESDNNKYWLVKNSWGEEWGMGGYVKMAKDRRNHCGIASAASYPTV
Take `NCCCC[C@H](NC(=O)[C@H](Cc1ccccc1)NC(=O)OCc1ccccc1)C(N)=O`: the Ki was 4.2 µM.
On the same count and under the same terms, next, `NCCCC[C@H](NC(=O)[C@H](Cc1ccc(-c2cccs2)cc1)NC(=O)OCc1ccccc1)C(N)=O`: 0.12 µM.
With `N=C(N)NCCC[C@H](NC(=O)OCc1ccccc1)C(=O)N[C@@H](Cc1ccccc1)C(=O)N[C@@H](CCCCN)C(N)=O` (Cbz-Arg-Phe-Lys-NH2), the Ki was 0.74 µM.
In the case of `NCCCC[C@H](NC(=O)[C@H](Cc1ccccc1)NC(=O)[C@H](CCCCN)NC(=O)OCc1ccccc1)C(N)=O` (Cbz-Lys-Phe-Lys-NH2), the Ki was 0.89 µM.
In the case of `CC(C)C[C@H](NC(=O)OCc1ccccc1)C(=O)N[C@@H](Cc1ccccc1)C(=O)N[C@@H](CCCCN)C(N)=O` (Cbz-Leu-Phe-Lys-NH2), the Ki came to 0.45 µM.

The species named for the next test is Homo sapiens. The experiment in a line: Selectivity ratio of Ki for recombinant cathepsin-K (unknown origin) to Ki for recombinant cathepsin-L (unknown origin). The essentials:
(§3)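 FK = Ki(CatK)/Ki(CatL) and FS = Ki(CatS)/Ki(CatL). Each Ki comes from recombinant enzyme kinetics over a minimum of four inhibitor concentrations, each measured in duplicate.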
As to `NCCCC[C@H](NC(=O)[C@H](Cc1ccccc1)NC(=O)OCc1ccccc1)C(N)=O`, the Ratio Ki came to 11.
The same measure, in the same setting: in the case of `NCCCC[C@H](NC(=O)[C@H](Cc1ccc(-c2cccs2)cc1)NC(=O)OCc1ccccc1)C(N)=O` it was 200; in that of `N=C(N)NCCC[C@H](NC(=O)OCc1ccccc1)C(=O)N[C@@H](Cc1ccccc1)C(=O)N[C@@H](CCCCN)C(N)=O` (Cbz-Arg-Phe-Lys-NH2), 198.
On the same count and under the same terms, in the case of `NCCCC[C@H](NC(=O)[C@H](Cc1ccccc1)NC(=O)[C@H](CCCCN)NC(=O)OCc1ccccc1)C(N)=O` (Cbz-Lys-Phe-Lys-NH2) it was 319; in that of `CC(C)C[C@H](NC(=O)OCc1ccccc1)C(=O)N[C@@H](Cc1ccccc1)C(=O)N[C@@H](CCCCN)C(N)=O` (Cbz-Leu-Phe-Lys-NH2), 473.

The species entered for a further test is Homo sapiens. As to the kind of experiment: Selectivity ratio of Ki for recombinant cathepsin-S (unknown origin) to Ki for recombinant cathepsin-L (unknown origin). An outline of the steps: as §3
Take `NCCCC[C@H](NC(=O)[C@H](Cc1ccccc1)NC(=O)OCc1ccccc1)C(N)=O`: the Ratio Ki worked out at 13.
Turning to `NCCCC[C@H](NC(=O)[C@H](Cc1ccc(-c2cccs2)cc1)NC(=O)OCc1ccccc1)C(N)=O`, the Ratio Ki stood at 233.
Same read-out and setting: next, `N=C(N)NCCC[C@H](NC(=O)OCc1ccccc1)C(=O)N[C@@H](Cc1ccccc1)C(=O)N[C@@H](CCCCN)C(N)=O` (Cbz-Arg-Phe-Lys-NH2): 11; `NCCCC[C@H](NC(=O)[C@H](Cc1ccccc1)NC(=O)[C@H](CCCCN)NC(=O)OCc1ccccc1)C(N)=O` (Cbz-Lys-Phe-Lys-NH2): 46.
On the same count and under the same terms, in the case of `CC(C)C[C@H](NC(=O)OCc1ccccc1)C(=O)N[C@@H](Cc1ccccc1)C(=O)N[C@@H](CCCCN)C(N)=O` (Cbz-Leu-Phe-Lys-NH2) it was 27.

For a further test, the species on record is Homo sapiens. As to the kind of experiment: Selectivity ratio of Ki for recombinant cathepsin-B (unknown origin) to Ki for recombinant cathepsin-L (unknown origin). An outline of the steps: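 Selectivity factor FB = Ki(CatB)/Ki(CatL). Both Ki values come from kinetic runs with the recombinant enzymes, each using at least three inhibitor concentrations in duplicate.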
With `NCCCC[C@H](NC(=O)[C@H](Cc1ccccc1)NC(=O)OCc1ccccc1)C(N)=O`, the Ratio Ki was found to be 810.
The same measure, in the same setting: next, `NCCCC[C@H](NC(=O)[C@H](Cc1ccc(-c2cccs2)cc1)NC(=O)OCc1ccccc1)C(N)=O`: 325; `N=C(N)NCCC[C@H](NC(=O)OCc1ccccc1)C(=O)N[C@@H](Cc1ccccc1)C(=O)N[C@@H](CCCCN)C(N)=O` (Cbz-Arg-Phe-Lys-NH2): 1760; `NCCCC[C@H](NC(=O)[C@H](Cc1ccccc1)NC(=O)[C@H](CCCCN)NC(=O)OCc1ccccc1)C(N)=O` (Cbz-Lys-Phe-Lys-NH2): 1680.
On the same count and under the same terms, next, `CC(C)C[C@H](NC(=O)OCc1ccccc1)C(=O)N[C@@H](Cc1ccccc1)C(=O)N[C@@H](CCCCN)C(N)=O` (Cbz-Leu-Phe-Lys-NH2): 2630.

The species named for another test is Homo sapiens. The experiment in a line: Selectivity ratio of Ka for recombinant cathepsin-L (unknown origin) to Ka for recombinant cathepsin-B (unknown origin).
With `Cc1cccc(C)c1C(=O)OCC(=O)[C@H](CCCCN)NC(=O)[C@H](Cc1ccccc1)NC(=O)[C@H](CC(C)C)NC(=O)OCc1ccccc1`, the Ratio is 2.
On the same count and under the same terms, next, `Cc1cccc(C)c1C(=O)OCC(=O)[C@H](CCCCN)NC(=O)[C@H](Cc1ccccc1)NC(=O)[C@H](CCCNC(=N)N)NC(=O)OCc1ccccc1`: 11.5; `Cc1cccc(C)c1C(=O)OCC(=O)[C@H](CCCCN)NC(=O)[C@H](Cc1ccccc1)NC(=O)[C@H](Cc1c[nH]c2ccccc12)NC(=O)OCc1ccccc1`: 6.9.
As for `Cc1cccc(C)c1C(=O)OCC(=O)[C@H](CCCCN)NC(=O)[C@H](Cc1ccccc1)NC(=O)[C@H](CCCCN)NC(=O)OCc1ccccc1`, the Ratio was 0.3.
On to `Cc1cccc(C)c1C(=O)OCC(=O)[C@H](CCCCN)NC(=O)[C@H](Cc1ccccc1)NC(=O)OCc1ccccc1`, for which the Ratio is 7.8.

For the next test, the target named is T3, Procathepsin L. The experiment in a line: Irreversible inhibition of recombinant cathepsin-L (unknown origin) using Z-Phe-Arg-AMC as substrate.
Target sequence in this assay (P07711 114-333 limits assumed): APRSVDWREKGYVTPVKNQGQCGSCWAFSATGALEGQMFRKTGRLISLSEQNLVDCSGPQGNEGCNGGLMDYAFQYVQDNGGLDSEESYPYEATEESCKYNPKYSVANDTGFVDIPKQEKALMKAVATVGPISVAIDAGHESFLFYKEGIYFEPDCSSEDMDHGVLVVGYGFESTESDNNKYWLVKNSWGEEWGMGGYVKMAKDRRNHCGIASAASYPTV
In the case of `Cc1cccc(C)c1C(=O)OCC(=O)[C@H](CCCCN)NC(=O)[C@H](Cc1ccccc1)NC(=O)[C@H](CC(C)C)NC(=O)OCc1ccccc1`, the Ka stood at 2.69 ×10⁵ /s/M.
As for `Cc1cccc(C)c1C(=O)OCC(=O)[C@H](CCCCN)NC(=O)[C@H](Cc1ccccc1)NC(=O)[C@H](CCCNC(=N)N)NC(=O)OCc1ccccc1`, the Ka was found to be 8.75 ×10⁵ /s/M.
The same measure, in the same setting: in the case of `Cc1cccc(C)c1C(=O)OCC(=O)[C@H](CCCCN)NC(=O)[C@H](Cc1ccccc1)NC(=O)[C@H](Cc1c[nH]c2ccccc12)NC(=O)OCc1ccccc1` it was 3.92 ×10⁵ /s/M; in that of `Cc1cccc(C)c1C(=O)OCC(=O)[C@H](CCCCN)NC(=O)[C@H](Cc1ccccc1)NC(=O)[C@H](CCCCN)NC(=O)OCc1ccccc1`, 2.52 ×10⁵ /s/M.
On the same count and under the same terms, next, `Cc1cccc(C)c1C(=O)OCC(=O)[C@H](CCCCN)NC(=O)[C@H](Cc1ccccc1)NC(=O)OCc1ccccc1`: 2.96 ×10⁵ /s/M.

The target of a further test is Cathepsin S (Homo sapiens, UniProt P25774). As to the kind of experiment: Inhibition of recombinant cathepsin-S (unknown origin) using Z-Val-Arg-AMC as substrate by fluorescence assay. The essentials:
as §1
Consider `NCCCC[C@H](NC(=O)[C@H](Cc1ccccc1)NC(=O)OCc1ccccc1)C(N)=O`, for which the Ki was 56 µM.
On to `NCCCC[C@H](NC(=O)[C@H](Cc1ccc(-c2cccs2)cc1)NC(=O)OCc1ccccc1)C(N)=O`, for which the inhibition constant Ki was 28 µM.
On to `N=C(N)NCCC[C@H](NC(=O)OCc1ccccc1)C(=O)N[C@@H](Cc1ccccc1)C(=O)N[C@@H](CCCCN)C(N)=O` (Cbz-Arg-Phe-Lys-NH2), for which the Ki was 8.5 µM.
On the same count and under the same terms, in the case of `NCCCC[C@H](NC(=O)[C@H](Cc1ccccc1)NC(=O)[C@H](CCCCN)NC(=O)OCc1ccccc1)C(N)=O` (Cbz-Lys-Phe-Lys-NH2) it was 41.1 µM; in that of `CC(C)C[C@H](NC(=O)OCc1ccccc1)C(=O)N[C@@H](Cc1ccccc1)C(=O)N[C@@H](CCCCN)C(N)=O` (Cbz-Leu-Phe-Lys-NH2), 12 µM.

The target of a further test is T2, Cathepsin B. As to the kind of experiment: Irreversible inhibition of recombinant cathepsin-B (unknown origin) using Z-Arg-Arg-AMC as substrate.
For the molecule `Cc1cccc(C)c1C(=O)OCC(=O)[C@H](CCCCN)NC(=O)[C@H](Cc1ccccc1)NC(=O)[C@H](CC(C)C)NC(=O)OCc1ccccc1`, the Ka came to 1.36 ×10⁵ /s/M.
As to `Cc1cccc(C)c1C(=O)OCC(=O)[C@H](CCCCN)NC(=O)[C@H](Cc1ccccc1)NC(=O)[C@H](CCCNC(=N)N)NC(=O)OCc1ccccc1`, the Ka worked out at 0.76 ×10⁵ /s/M.
Same read-out and setting: in the case of `Cc1cccc(C)c1C(=O)OCC(=O)[C@H](CCCCN)NC(=O)[C@H](Cc1ccccc1)NC(=O)[C@H](Cc1c[nH]c2ccccc12)NC(=O)OCc1ccccc1` it was 0.57 ×10⁵ /s/M; in that of `Cc1cccc(C)c1C(=O)OCC(=O)[C@H](CCCCN)NC(=O)[C@H](Cc1ccccc1)NC(=O)[C@H](CCCCN)NC(=O)OCc1ccccc1`, 8.22 ×10⁵ /s/M; in that of `Cc1cccc(C)c1C(=O)OCC(=O)[C@H](CCCCN)NC(=O)[C@H](Cc1ccccc1)NC(=O)OCc1ccccc1`, 0.38 ×10⁵ /s/M.
